The values that follow come from ChEMBL document CHEMBL1127606, “HIV-1 reverse transcriptase inhibitor design using artificial neural networks” (1994).

Activity calls are given as the source filed them. No cut-off for these calls is given here.

The target in experiment [1] is Human immunodeficiency virus type 1 reverse transcriptase (Human immunodeficiency virus 1) (UniProt Q72547). Kind of experiment: Inhibition of HIV-1 reverse transcriptase; - = inactive.
Experiment [2] concerns MT4. Kind of experiment: Antigen p24 content in culture fluid at 10e-4 concentration of compound was tested on MT-4 cells infected by […]. The experiment is classed as functional, Homo sapiens. In outline:
(§1)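 p24 assay: MT-4 cultures were infected with HIV-1 from chronically infected H9/IIIB cultures (0.05–0.1 log10 EPCD50 per cell) and held 7 days with compound at 10^-4 or 10^-5 M. Virus production was measured as p24 antigen in culture fluid by immunoenzymatic assay, in ng/mL.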

Experiment [3] relates to MT4. Kind of experiment: Antigen p24 content in culture fluid at 10e-5 concentration of compound was tested on MT-4 cells infected by […]. The experiment is classed as functional, Homo sapiens. The essentials: as §1
Experiment [4] has as its system MT4. The experiment is described as follows: Content of viable cells at 10e-4 concentration of compound was tested on MT-4 cells infected by […]. The experiment is classed as functional, Homo sapiens. The essentials: (§2)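 Anti-HIV viable-cell assay: MT-4 lymphocytes infected with cell-free fluid from chronically HIV-1-infected H9/IIIB cultures at 0.05–0.1 log10 EPCD50 per cell. They were cultured 7 days with compound at 10^-4 or 10^-5 M. Viable cells were counted by 0.25% trypan blue exclusion and reported as % viable cells.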

The test system of experiment [5] is MT4. Kind of experiment: Content of viable cells at 10e-5 concentration of compound was tested on MT-4 cells infected by […]. The experiment is classed as functional, Homo sapiens. The essentials: as §2
The subject of experiment [6] is MT4. Kind of experiment: Number of infected cells at 10e-4 concentration of compound was tested on MT-4 cells infected by […]. In kind it is functional, Homo sapiens. The essentials: (§3)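 Infected-cell count: HIV-1 (H9/IIIB-derived fluid, 0.05–0.1 log10 EPCD50 per cell) was used to infect MT-4 lymphocytes, which were then grown 7 days with compound at 10^-4 or 10^-5 M. Cells expressing viral antigens on their surface membranes were scored by indirect immunofluorescence with anti-HIV-1 antibodies, as % of cells.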

Experiment [7] concerns MT4. The experiment is described as follows: RT activity in culture fluid at 10e-4 concentration of compound was tested on MT-4 cells infected by […]. In kind it is cell-based. In outline: (§4)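 RT assay: infected MT-4 cells (H9/IIIB-derived HIV-1, 0.05–0.1 log10 EPCD50 per cell) were cultured 7 days with compound at 10^-4 or 10^-5 M. Reverse transcriptase activity in the culture fluid was measured and expressed as % of untreated infected control.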

In experiment [8] the test system is MT4. The experiment is described as follows: RT activity in culture fluid at 10e-5 concentration of compound was tested on MT-4 cells infected by […]. The experiment is classed as cell-based. In outline:
as §4

Experiment [9] relates to MT4. The experiment is described as follows: Number of infected cells at 10e-5 concentration of compound was tested on MT-4 cells infected by […]. The experiment is classed as functional, Homo sapiens. In outline: as §3
Experiment [10] concerns MT4. Kind of experiment: Cytotoxic concentration for 50% death of uninfected MT-4 cell culture.
The subject of experiment [11] is MT4. Kind of experiment: Cytotoxic concentration for 50% death of MT-4 cell culture infected by HIV-1/ IIIB. The experiment is classed as functional, Homo sapiens.

Turning to `CC(=O)N[C@@H]1C=C[C@@H](n2cc(C)c(=O)[nH]c2=O)OC1`, in experiment [1], the result was inactive. Still for that read-out and setting: for `COC(=O)C(NP(=O)(OCC1OC(n2cc(C)c(=O)[nH]c2=O)CC1F)OCC(Cl)(Cl)Cl)C(C)C` (stereo unspecified) the value was “inactive”; for `Cc1cn([C@@H]2O[C@H](CO)[C@@H](N=[N+]=[N-])[C@H]2F)c(=O)[nH]c1=O`, “inactive”; for `CC(=O)OC[C@H]1O[C@H](n2cc(C)c(=O)[nH]c2=O)C=C[C@@H]1OC(C)=O`, “inactive”.

For `Cc1cn([C@H]2C[C@H](N=[N+]=[N-])[C@@H](CO)O2)c(=O)[nH]c1=O` [ZIDOVUDINE], the entries for the “Antigen p24 content” value in the experiment with MT4 [2] and in the experiment on MT4 [3] were 0.82 ng/mL and 0.68 ng/mL, respectively. Moreover, the results for the Viable cells in the experiment with MT4 [4] and with MT4 [5] were 78.6% and 69.7%, respectively. The “No. of infected cells” value with MT4 [6] came out at 2.9%; in the experiment with MT4 [9], 2.1%. Further, the results for the RT activity with MT4 [7] and in the experiment with MT4 [8] were 19.2% and 17%, respectively. This compound also showed a CTC50 in the experiment with MT4 [10] of 0.0053 M. Regarding `Cc1cn(C2C=C[C@H](O)[C@@H](CO)O2)c(=O)[nH]c1=O` (single isomer, unassigned), in experiment [1], the outcome was inactive. Turning to `CC(=O)O[C@H]1C=C[C@H](n2cc(C)c(=O)[nH]c2=O)O[C@@H]1CO`, in [1], the outcome was inactive. On to `CC(=O)N[C@@H]1C=C[C@H](n2cc(C)c(=O)[nH]c2=O)O[C@@H]1CO`, for which the outcome in experiment [1] was inactive. As to `COC(=O)C(Cc1ccccc1)NP(=O)(NC(Cc1ccccc1)C(=O)OC)OCC1OC(n2cc(C)c(=O)[nH]c2=O)CC1F` (stereo unspecified), the outcome in experiment [1] was inactive. In the case of `O=c1ccn(C2OC(CO)C=C2F)c(=O)[nH]1` (stereo unspecified), in experiment [1], the result was inactive. `COC(=O)C(C)NP(=O)(OCC1OC(n2cc(C)c(=O)[nH]c2=O)CC1F)OCC(Cl)(Cl)Cl` (stereo unspecified): the result in [1] was inactive. With `Cc1cn(C2C=C[C@@H](O)[C@@H](CO)O2)c(=O)[nH]c1=O` (single isomer, unassigned), the result in experiment [1] was inactive. Take `CC(=O)O[C@H]1C=C[C@@H](n2cc(C)c(=O)[nH]c2=O)OC1`: the result in [1] was inactive. Same read-out and setting: next, `CCc1cc(CCN2C(=O)c3ccccc3C2=O)c(O)nc1C`: “inactive”. Turning to `COC1=NC(OC)=C([N+](=O)[O-])C(CC(C)=O)N1CC(O)CO` (stereo unspecified), the “Antigen p24 content” value with MT4 [2] was found to be 0.87 ng/mL; with MT4 [3], 0.77 ng/mL. Further, the figures for the Viable cells in the experiment on MT4 [4] and in the experiment on MT4 [5] were 85.1% and 83.2%, respectively. Further, the figures for the “No. of infected cells” value in the experiment on MT4 [6] and with MT4 [9] were 3.6% and 2.8%, respectively. Further, the RT activity in the experiment with MT4 [7] was found to be 20.9%; in the experiment on MT4 [8], 18.7%. Also, the CTC50 in the experiment on MT4 [10] stood at 0.0466 M. For the compound `COc1nc(CC(C)=O)nc(OC)c1CC(O)CO` (stereo unspecified), the CTC50 with MT4 [11] came to 78 µM.

For `Cc1cn([C@@H]2O[C@H](CO)C[C@H]2F)c(=O)[nH]c1=O`, in [1], the outcome was inactive.

Take `Cc1cn([C@@H]2C=C[C@@H](N=[N+]=[N-])[C@@H](CO)O2)c(=O)[nH]c1=O`: the result in experiment [1] was inactive. With `COC1=NC(CC(C)=O)N=C(OC)C1(CC(O)CO)[N+](=O)[O-]` (stereo unspecified), the “Antigen p24 content” value is 1.92 ng/mL with MT4 [2] and 1.87 ng/mL in the experiment with MT4 [3]. The Viable cells is recorded as 37.3% in the experiment on MT4 [4] and 52.1% with MT4 [5]. Further, the “No. of infected cells” value in the experiment on MT4 [6] is listed as 19.7%; with MT4 [9] it was 12.6%. Further, the figures for the RT activity in the experiment on MT4 [7] and with MT4 [8] were 84.3% and 82.5%, respectively. This compound displayed a CTC50 in the experiment on MT4 [10] of 0.058 M. Consider `Cc1cn([C@@H]2O[C@H](CO)C=C2F)c(=O)[nH]c1=O`, for which the result in [1] was inactive. On the same count and under the same terms, for `Cc1cn(C2C=C[C@@H](N=[N+]=[N-])CO2)c(=O)[nH]c1=O` (single isomer, unassigned) the value was “inactive”; for `Cc1cn([C@H]2C=C[C@@H](N=[N+]=[N-])[C@@H](CO)O2)c(=O)[nH]c1=O`, “inactive”. Still for that read-out and setting: for `Nc1nc(=O)n(C2OC(CO)CC2F)cc1F` (stereo unspecified) the value was “inactive”; for `O=c1ccn(C2OC(CO)CC2F)c(=O)[nH]1` (stereo unspecified), “inactive”. `O=c1ccn(C2OC(CO)C(F)C2F)c(=O)[nH]1` (stereo unspecified): the outcome in experiment [1] was inactive. Same read-out and setting: next, `Cc1cn([C@@H]2C=CC(O)CO2)c(=O)[nH]c1=O` (single isomer, unassigned): “inactive”; `CC(=O)N[C@@H]1C=C[C@@H](n2cc(C)c(=O)[nH]c2=O)O[C@@H]1CO`: “inactive”.
